TPT1 inh = C. albicans TPT1 enzyme inhibition. recombinant caTPT1, FP RNA substrate dephosphorylation. inhibition, % at 5 µM. 300,000 compounds, 0.81% hits. AID 1962;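 active means inhibition above the mean of all tested compounds plus 3 SD, set per screening campaign, cut at about 24% in these data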;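 further: plate controls were DMSO alone for no effect and ferristatin control at 100 nM for full effect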
Rpn11 inh = Rpn11 (human) deubiquitinase inhibition | O00487 | human 26S proteasome, Ub4-pepOG fluorescence polarization; 20S core pre-blocked with epoxomicin | inhibition, % at 20 µM | 360,000 compounds, 0.59% hits | AID 588493;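 active means inhibition at 20 µM, scaled to each plate's controls, above about 33%, limit read from the data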
HNF4A DNA FP = change in binding of human HNF4 alpha to DNA. 360,000 compounds, 0.3% hits. HNF4a-FITC DNA binding, fluorescence polarization, 1 h. AID 1224865. P41235. activity change, % at 10 µM; in the data active means activity change above about 30%, passing the limit was not always enough
Myeloid diff MLP = compounds promoting myeloid differentiation. ER-HoxA9 myeloid progenitors, lysozyme-GFP differentiation, flow cytometry. calls only at 10 µM. 360,000 compounds, 1% hits. AID 624256;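 active means normalized GFP-positive differentiation at or above the plate's own cutoff, the solvent-only control mean plus 3 SD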;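 further: cells exposed to compound for four days before flow analysis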
CSN inh = inhibitors of human CSN-mediated cullin deneddylation | Q92905 | Purified CSN, SCF-Nedd8-OG deneddylation, fluorescence polarization | inhibition, % at 12.5 µM | 360,000 compounds, 0.38% hits | AID 651999;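 active means pattern-corrected inhibition above about 35%, with an unprinted fluorescence ratio check between 0.5 and 1.5, limit read from the data, passing the limit was not always enough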;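 further: 0% = enzyme with substrate and 100% = substrate without enzyme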
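Material: human Csn5 produced in HEK293T cells; Input: enzyme 0.24 nM; Reagent: SCFSkp2-Nedd8OG substrate at 10 nM final; Dosing: 12.5 µM compound; Incubation: 90 min reaction at room temperature; Detection: fluorescence polarization of the substrate; Evaluation: % inhibition of substrate cleavage by Csn5; Control set: substrate-only high control, full reaction low control.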
Rpn11 inh conf = Rpn11 inhibition confirmation, single concentration | 1,900 compounds, 29% hits | purified human 26S proteasome, Ub4-pepOG fluorescence polarization; proteasome pretreated with epoxomicin | shares compounds with Rpn11 inh | AID 602318 | inhibition, % at 20 µM
MMP-2 inh = blocks human MMP-2, flagging nonselective RPN11 hits | 1,900 compounds, 4% hits | recombinant MMP-2, FRET peptide cleavage fluorescence | shares compounds with Rpn11 inh | inhibition, % at 20 µM;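 further: human MMP-2 activated beforehand with APMA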
Thrombin inh = thrombin (bovine) inhibition counter-screen. shares compounds with Rpn11 inh. bovine thrombin cleavage of Ub4-pepOG, fluorescence polarization. inhibition, % at 20 µM. 1,900 compounds, 13% hits. AID 602333;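 active means mean inhibition at least 40% at 20 µM, or signal 3 deviations below plate average, so some actives read negative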;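 further: plate controls were thrombin with DMSO for no effect and buffer wells lacking thrombin for full effect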
Target sequence (P00735 whole entry, looked up): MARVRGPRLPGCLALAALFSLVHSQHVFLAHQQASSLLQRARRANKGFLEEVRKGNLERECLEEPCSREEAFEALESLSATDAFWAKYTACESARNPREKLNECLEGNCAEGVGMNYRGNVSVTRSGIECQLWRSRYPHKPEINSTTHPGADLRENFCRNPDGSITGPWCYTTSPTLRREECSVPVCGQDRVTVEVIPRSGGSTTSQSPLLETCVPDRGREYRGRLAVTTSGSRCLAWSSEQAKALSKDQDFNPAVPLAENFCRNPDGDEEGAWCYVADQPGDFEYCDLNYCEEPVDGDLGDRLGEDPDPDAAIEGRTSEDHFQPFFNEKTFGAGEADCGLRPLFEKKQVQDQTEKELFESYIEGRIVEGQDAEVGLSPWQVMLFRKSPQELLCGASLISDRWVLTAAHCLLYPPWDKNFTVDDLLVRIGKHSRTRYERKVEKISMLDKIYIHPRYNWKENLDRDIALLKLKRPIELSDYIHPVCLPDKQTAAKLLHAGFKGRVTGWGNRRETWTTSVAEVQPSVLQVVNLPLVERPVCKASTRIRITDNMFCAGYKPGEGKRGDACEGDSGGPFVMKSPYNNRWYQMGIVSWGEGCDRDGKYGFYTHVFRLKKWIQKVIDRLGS
Myeloid diff CP1 = myeloid differentiation induction | shares compounds with Myeloid diff MLP | ER-HoxA9 myeloid progenitors, GFP/Mac1 double-positive flow | 2,300 compounds, 2% hits | calls only;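 active means share of green or green-and-red cells above 9 and 9% in run 1 or 4 and 3% in run 2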
GFP autofluor = flagged as fluorescent in myeloid differentiation counter-screen | 2,300 compounds, 7.4% hits | ER-HoxA9 myeloid progenitors, no estrogen, GFP autofluorescence flow cytometry; vehicle wells 0%, positive control 100% | shares compounds with Myeloid diff MLP | AID 651707 | fluorescence response, % (no concentration beside the values);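 active means over 5% cells positive for green fluorescent reporter, or over 2% positive for both it and APC stain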;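 further: range taken on the double positive population between DMSO and positive control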
HNF4A confirm = change in binding of human HNF4 alpha to DNA, retest | shares compounds with HNF4A DNA FP | HNF4A-FITC DNA binding, fluorescence polarization, 1 h | activity change, % at 12.5 µM | 210 compounds, 99% hits | AID 1224897; call rule not given here
The depositor's hits bear a star; i = inactive; · = no result shown; + = active, no number. The list is not random: actives were taken first. Their share in the collection is about 2.3%. Unless noted, no stated cut-off is given here; in the data, active means inhibition above about 40%; inactive means the rest.

SMILES | TPT1 inh | Rpn11 inh | HNF4A DNA FP | Myeloid diff MLP | CSN inh | Rpn11 inh conf | MMP-2 inh | Thrombin inh | HNF4A confirm | others
Cc1cc(C(=O)COC(=O)c2ccc(NC(=O)CC#N)cc2)c(C)n1CCc1ccc(F)cc1 | · | 53* | 15 | i | 10 | 23 | -19 | 17 | · | Myeloid diff CP1=i;GFP autofluor=3
Nn1cnnc1SC1CCCCC1NS(=O)(=O)c1ccccc1 (stereo not drawn) | -3 | 2 | 1 | + | 4 | · | · | · | · | Myeloid diff CP1=i;GFP autofluor=1
CCS(=O)(=O)Nc1ccc(-c2cc(-c3ccccc3)c3cc(C)ccc3n2)cc1 | 0 | 2 | 1 | i | 3 | · | · | · | · | Myeloid diff CP1=i;GFP autofluor=0
CC(=O)Nc1ccc(N=NN2CCOCC2)cc1 | -1 | 2 | -5 | i | -8 | · | · | · | · | Myeloid diff CP1=i;GFP autofluor=0
Cc1cc(C)c(C)c(S(=O)(=O)N2CCC(C(=O)Nc3ccc(S(=O)(=O)N4CCOCC4)cc3)CC2)c1C | 0 | 5 | 0 | i | 3 | · | · | · | · | Myeloid diff CP1=i;GFP autofluor=0
CC[C@]12c3[nH]c4ccc(Cl)cc4c3CCN1C(=O)[C@@H](CC(=O)NCCc1ccccn1)C[C@@H]2C(=O)N1CCN(C(=O)C2CC2)CC1 | · | -1 | 1 | i | -1 | · | · | · | · | Myeloid diff CP1=i;GFP autofluor=0
c1ccc2cc(C3OCC4(CCCC4)CO3)ccc2c1 | · | 0 | 4 | i | -5 | · | · | · | ·
CC1Oc2ccc(C#N)cc2N(Cc2ccccc2OC(F)(F)F)C1=O (stereo not drawn) | · | -1 | 0 | i | -1 | · | · | · | ·
Cc1cc(=O)oc2cc(OCC(=O)c3ccc4c(c3)NC(=O)CO4)ccc12 | -2 | 45* | 161* | i | 76* | 3 | -24 | -6 | 46*
O=C(NCc1cccnc1)c1cc(C2CCCCN2C(=O)CCCc2ccccc2)on1 (stereo not drawn) | · | -8 | -5 | i | -1 | · | · | · | ·
CN(CC(=O)Nc1ccc(Cl)c(Cl)c1)C(=O)c1cccc2cccnc12 | · | 20 | 1 | i | -7 | · | · | · | ·
C=CCN1C(=O)/C(=C2/Sc3ccc(OC)cc3N2C)SC1=Nc1cccc(O)c1 | 14 | 67* | 47* | i | 25 | 8 | -32 | -13 | 70* | Myeloid diff CP1=i;GFP autofluor=0
O=C(N/N=C/c1cc2ccccc2nc1Cl)/C(=C/c1cccs1)NC(=O)c1ccccc1 | 10 | 52* | 47* | i | 19 | 19 | -175 | 15 | 50*
COc1cccc(NC(=S)N2CCN(C(c3ccccc3)c3ccccc3)CC2)c1 | 0 | -10 | 0 | i | 2 | · | · | · | · | Myeloid diff CP1=i;GFP autofluor=0
Cc1ccc(S(=O)(=O)N2CCC(=O)N([C@H](COCc3ccc(Cl)c(Cl)c3)Cc3ccccc3)CC2)cc1 | · | · | 1 | i | -1 | · | · | · | ·
COc1ccc(CCN2C(=O)CS/C2=N\NC(=O)c2ccc(C(C)(C)C)cc2)cc1OC | 3 | 2 | -1 | i | -2 | · | · | · | · | Myeloid diff CP1=i;GFP autofluor=0
Cc1cc2c(cc1C)-n1nnnc1C(N(Cc1ccccc1)Cc1ccccc1)C(=O)N2 (stereo not drawn) | · | · | 0 | i | 1 | · | · | · | ·
Cc1nnc2sc(-c3ccc(NC(=O)c4ccc(-c5ccc(Cl)cc5Cl)o4)cc3)nn12 | 1 | + | 103* | i | 32 | 19 | -41 | 44* | 46*
O=C(CN1CCCCC1)Nc1nnc(-c2ccc([N+](=O)[O-])cc2)s1 | -1 | 8 | -11 | i | -1 | · | · | · | · | Myeloid diff CP1=i;GFP autofluor=0
O=C(N/N=C/c1cccnc1)c1ccc(NC(=O)c2cccc(Cl)c2)cc1 | -1 | 64* | 108* | i | 108* | 44* | -8 | -15 | 152*
COc1cc(/C=N/NC(=O)c2cccnc2)ccc1OCC(=O)Nc1ccccc1Cl | -3 | 142* | 48* | i | 146* | + | i | -9 | 124*

Compound activity deposited in PubChem by several laboratories.
